For assay [1], the system named is Alpha-synuclein (Homo sapiens), P37840 [A53T]. The assay is described as follows: Induction of conformational changes in human alpha-synuclein A53T mutant expressed in Escherichia coli BL21(DE3) assessed as ion population arrival time distribution at 2 uM after 20 hrs by ion mobility-mass spectrometry analysis (reference value: 5.23 milliseconds).
Assay [2] is described as follows: Self fibrillation of the compound in pH 7.4 ammonium acetate buffer after 100 hrs by ThT fluorescence assay. Summed up:
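C-PC alone incubated in 500 mM ammonium acetate pH 7.4 at 37 °C with ThT; fluorescence at 440/490 nm tracked over time.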

Assay [3] has as its system Alpha-synuclein (Homo sapiens), P37840 [A53T]. The experiment in a line: Inhibition of fibril formation of human alpha-synuclein A53T mutant expressed in Escherichia coli BL21(DE3) after 100 hrs by ThT fluorescence assay. The essentials:
(§1)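 αS (10 μM) incubated 100 h at 37 °C in 500 mM ammonium acetate pH 7.4 with C-PC at αS:C-PC 2:1 to 200:1; ThT read at 440/490 nm; inhibition = end-point (100 h) ThT fluorescence with C-PC as percentage of αS alone; n = 3, mean ± SEM.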

Assay [4] has the same test system. The assay is described as follows: Inhibition of fibril formation of human alpha-synuclein A53T mutant expressed in Escherichia coli BL21(DE3) at protein to compound molar ratio of 200:1 after 100 hrs by ThT fluorescence assay relative to control. Conditions: concentration not given here. Summed up: as §1
Assay [5] has the same test system. The experiment in a line: Inhibition of preformed fibrils of human alpha-synuclein A53T mutant expressed in Escherichia coli BL21(DE3) at 5 uM treated after 60 hrs during fibril elongation phase by ThT fluorescence assay. The essentials: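 ThT-monitored αS (10 μM) aggregation at 37 °C in 500 mM ammonium acetate pH 7.4; C-PC (5 μM) added at 60 h during elongation, and fluorescence (440/490 nm) followed afterwards; n = 3.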

Assay [6] has the same test system. The experiment in a line: Inhibition of fibril formation of human alpha-synuclein A53T mutant expressed in Escherichia coli BL21(DE3) assessed as reduction in mature fibrils formation at 2 uM after 100 hrs by uranyl acetate staining based transmission electron microscopic method. The essentials:
(§2)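 End-point samples from ThT aggregation assays (αS or Aβ 10 μM, C-PC 2 μM; αS 100 h, Aβ40 25 h, Aβ42 2 h) adsorbed on carbon-coated grids, negatively stained with 2% (w/v) uranyl acetate, imaged by TEM.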

The target of assay [7] is Amyloid-beta precursor protein (Homo sapiens) (UniProt P05067). The experiment in a line: Inhibition of amyloid beta (1 to 40) (unknown origin) fibril formation at 2 uM after 25 hrs by uranyl acetate staining based transmission electron microscopic method. The essentials: as §2
Sequence of Amyloid-beta precursor protein (Homo sapiens) (P05067 whole entry): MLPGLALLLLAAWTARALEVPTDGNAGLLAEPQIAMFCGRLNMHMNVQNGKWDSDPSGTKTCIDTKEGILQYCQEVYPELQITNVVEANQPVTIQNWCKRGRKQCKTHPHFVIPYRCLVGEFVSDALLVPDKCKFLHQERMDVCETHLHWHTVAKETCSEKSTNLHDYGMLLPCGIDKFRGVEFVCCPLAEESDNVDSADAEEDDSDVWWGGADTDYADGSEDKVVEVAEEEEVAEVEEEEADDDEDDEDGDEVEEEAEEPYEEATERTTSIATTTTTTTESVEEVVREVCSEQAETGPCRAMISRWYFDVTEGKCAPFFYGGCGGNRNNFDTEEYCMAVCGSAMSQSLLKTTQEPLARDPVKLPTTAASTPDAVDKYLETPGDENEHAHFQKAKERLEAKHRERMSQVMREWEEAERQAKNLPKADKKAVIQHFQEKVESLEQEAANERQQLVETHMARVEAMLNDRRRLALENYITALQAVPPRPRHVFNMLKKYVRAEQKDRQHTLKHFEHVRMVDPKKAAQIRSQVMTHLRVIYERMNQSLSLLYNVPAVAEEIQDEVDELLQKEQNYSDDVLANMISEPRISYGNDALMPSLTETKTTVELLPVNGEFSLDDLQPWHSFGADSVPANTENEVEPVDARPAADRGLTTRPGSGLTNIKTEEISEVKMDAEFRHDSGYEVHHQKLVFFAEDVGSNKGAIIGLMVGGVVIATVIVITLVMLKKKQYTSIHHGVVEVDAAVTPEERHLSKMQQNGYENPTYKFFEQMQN
For assay [8] the target is unchanged. The experiment in a line: Inhibition of amyloid beta (1 to 42) (unknown origin) fibril formation at 2 uM after 2 hrs by uranyl acetate staining based transmission electron microscopic method. Summed up:
as §2

Assay [9] shares this target. The assay is described as follows: Inhibition of amyloid beta (1 to 40) (unknown origin) fibril formation at protein to compound ratio of 5:1 after 100 hrs by ThT fluorescence assay. Summed up: (§3)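 Aβ40 or Aβ42 (10 μM; NaOH-pretreated stock for monomerization) incubated with C-PC at 5:1 Aβ:C-PC in 500 mM ammonium acetate pH 7.4, 37 °C, sealed plates, up to 100 h; ThT fluorescence 440/490 nm; triplicate, mean ± SEM.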

For assay [10] the target is unchanged. The experiment in a line: Inhibition of amyloid beta (1 to 42) (unknown origin) fibril formation at protein to compound ratio of 5:1 after 100 hrs by ThT fluorescence assay. Summed up:
as §3

The next assay has as its system Saccharomyces cerevisiae. The assay is described as follows: Inhibition of heat-induced amorphous aggregation of yeast ADH at 2.5 uM measured over 2 hrs by light scattering assay. Summed up: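 ADH (5 μM) aggregation induced with 20 mM DTT and 2 mM EDTA (final) at 42 °C; light scattering followed as absorbance at 340 nm over 2 h, with or without C-PC (2.5 μM); triplicate, mean ± SEM.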

The next assay has as its target T1, Catalase (Bos taurus) (UniProt P00432).
T1 sequence (whole entry): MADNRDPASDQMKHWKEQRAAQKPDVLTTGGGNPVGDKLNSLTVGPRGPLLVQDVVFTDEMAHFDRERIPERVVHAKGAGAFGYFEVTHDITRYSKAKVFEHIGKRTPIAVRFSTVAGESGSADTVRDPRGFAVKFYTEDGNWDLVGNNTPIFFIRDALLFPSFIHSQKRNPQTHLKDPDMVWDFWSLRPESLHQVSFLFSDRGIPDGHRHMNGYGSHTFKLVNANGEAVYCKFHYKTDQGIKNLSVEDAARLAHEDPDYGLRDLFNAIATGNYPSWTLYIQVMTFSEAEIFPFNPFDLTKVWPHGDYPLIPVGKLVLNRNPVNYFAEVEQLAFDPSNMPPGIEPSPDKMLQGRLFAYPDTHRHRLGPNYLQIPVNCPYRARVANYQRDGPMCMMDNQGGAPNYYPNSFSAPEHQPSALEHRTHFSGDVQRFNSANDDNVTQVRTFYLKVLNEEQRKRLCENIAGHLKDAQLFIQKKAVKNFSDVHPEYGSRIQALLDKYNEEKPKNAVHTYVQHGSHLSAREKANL
The experiment in a line: Inhibition of heat-induced amorphous aggregation of bovine liver catalase at 2.5 uM measured over 2 hrs by light scattering assay. The essentials: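 Catalase (5 μM) aggregated by heating at 55 °C; absorbance (light scattering) at 340 nm tracked for 2 h with or without C-PC (2.5 μM); triplicate, mean ± SEM.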

In assay [11] the test system is Alpha-synuclein (Homo sapiens), P37840 [A53T]. The experiment in a line: Binding affinity to human 15N-labeled alpha-synuclein A53T mutant expressed in Escherichia coli BL21(DE3) assessed as chemical perturbation at H50 at 7.5 uM by 2D 1H-15N HSQC NMR analysis. Summed up: (§4)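 Uniformly 15N-labelled monomeric αS (grown in M9 medium with [15N]NH4Cl, IPTG-induced) titrated with C-PC; 1H–15N HSQC spectra in 10 mM Na2HPO4, 100 mM NaCl, pH 7.4; amide chemical shift changes and signal-to-noise monitored using prior resonance assignments.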

Assay [12] has the same test system. The assay is described as follows: Binding affinity to human 15N-labeled alpha-synuclein A53T mutant expressed in Escherichia coli BL21(DE3) assessed as reduction in signal to noise ratio at 7.5 uM by 2D 1H-15N HSQC NMR analysis. Summed up: as §4
Assay [13] has the same test system. The assay is described as follows: Binding affinity to human alpha-synuclein A53T mutant expressed in Escherichia coli BL21(DE3) assessed as compound-protein stable complex formation at 2 uM after 20 hrs by native mass spectrometry analysis. The essentials:
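αS (10 μM) incubated with C-PC (2 μM) at 40 °C for 20 h, then analysed by native nanoelectrospray MS for αS–C-PC complex peaks versus monomer/dimer and C-PC oligomer species.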

Assay [14] shares this test system. The assay is described as follows: Binding affinity to human alpha-synuclein A53T mutant expressed in Escherichia coli BL21(DE3) assessed as compound-protein stable complex formation at 2 uM after 20 hrs by size-exclusion chromatographic method.

Activity calls are given as the source filed them. No cut-off for these calls is given here.

For `C/C=C1/C(=C\c2[nH]c(/C=C3N=C(/C=C4/NC(=O)C(CC)=C4C)C(C)=C/3CCC(=O)O)c(CCC(=O)O)c2C)NC(=O)C1C` (stereo unspecified), in assay [1], the TIME worked out at 1.4e-06 h. Also, the outcome in assay [2], in assay [13] and in [14] was inactive. Moreover, the inhibition result in [3] is “Dose-dependent effect”; in assay [4], 50%. Besides, the inhibition entry in [5], in assay [6], in assay [7], in [8], in [9] and in [10] was “Active” each time. Besides, the inhibition entry in the assay with Saccharomyces cerevisiae and on Catalase (Bos taurus) was “inactive” throughout. Moreover, the result in [11] and in [12] was Active.

These data come from ChEMBL document CHEMBL4371098, “C-Phycocyanin from Spirulina Inhibits α-Synuclein and Amyloid-β Fibril Formation but Not Amorphous Aggregation” (J Nat Prod, 2019).
